Reference: ChEMBL document CHEMBL1781935, “Amberlite-IRA-402 (OH) ion exchange resin mediated synthesis of indolizines, pyrrolo [1,2-a] quinolines and isoquinolines: antibacterial and antifungal evaluation of the products” (2011)
≈ marks a conversion by molar mass, not a printed value. Calls of active or inactive are those of the source. The calls are words filed in the database; no cut-off is given here.

Experiments:
Klebsiella pneumoniae [1] = assay: Antibacterial activity against Klebsiella pneumoniae isolate J/1/4 at 1 to 1000 ug/ml after overnight incubation by disc diffusion method; format: functional
Method in brief: (§1)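 Disc diffusion on Mueller-Hinton agar. Plates seeded with 0.1 ml bacterial suspension (2 × 10^6 cfu/ml). Sterile 6 mm paper discs were impregnated with compound solutions at 1–1000 µg/ml and incubated at 37 °C overnight. Read-out was the diameter of the clear inhibition zone. Stocks were 1 mg/ml in 4% Tween 80 or 4% propylene glycol.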

Bacillus subtilis [2] = assay: Antibacterial activity against Bacillus subtilis UC564 at 1 to 1000 ug/ml after overnight incubation by disc diffusion method; format: functional; method in brief: as §1
Enterococcus faecalis [3] = assay: Antibacterial activity against Streptococcus faecalis isolate 29212; format: functional
Method in brief: (§2)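 MIC by broth and agar dilution. Broth: 0.1 ml suspension (2 × 10^6 cfu/ml) in Mueller-Hinton broth with test drug at 1–1000 µg/ml, 37 °C overnight. Agar: serial drug dilutions in Mueller-Hinton agar, spot-inoculated with 2 × 10^6 cfu/spot, 37 °C for 24 h. MIC was the lowest concentration with no visible growth. Antibiotic controls were included.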

Staphylococcus aureus [4] = assay: Antibacterial activity against Staphylococcus aureus ATCC 25923 at 10 to 80 ug/ml after overnight incubation by broth dilution method; format: functional, organism-based
Method in brief: (§3)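 Bactericidal testing with double-fold drug dilutions in Mueller-Hinton broth. Tubes inoculated with 1 ml suspension (2 × 10^6 cfu/ml) and shaken at 200 rpm at 37 °C for 24 h. Drug was added at mid-logarithmic growth. Viable colony counts were taken from 1.0 ml aliquots plated on nutrient agar.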

Vibrio parahaemolyticus [5] = assay: Antibacterial activity against Vibrio parahaemolyticus isolate 72016 at 1 to 1000 ug/ml after overnight incubation by disc diffusion method; format: functional; method in brief: as §1
Shigella dysenteriae [6] = assay: Antibacterial activity against Shigella dysenteriae isolate 3 at 1 to 1000 ug/ml after overnight incubation by disc diffusion method; format: functional
Bacillus subtilis [7] = assay: Antibacterial activity against Bacillus subtilis UC564; format: functional; method in brief: as §2
Micrococcus luteus [8] = assay: Antibacterial activity against Micrococcus luteus AGD1 at 1 to 1000 ug/ml after overnight incubation by disc diffusion method; format: functional; method in brief: as §1
Salmonella typhimurium [9] = assay: Antibacterial activity against Salmonella Typhimurium isolate 11; format: functional, Salmonella enterica subsp. enterica serovar Typhimurium; conditions: Salmonella enterica; method in brief: as §2
Vibrio parahaemolyticus [10] = assay: Antibacterial activity against Vibrio parahaemolyticus isolate 72016; format: functional; method in brief: as §2
Pseudomonas aeruginosa [11] = assay: Antibacterial activity against Pseudomonas aeruginosa ATCC 27853; format: functional; method in brief: as §2
Escherichia coli [12] = assay: Antibacterial activity against Escherichia coli ATCC 25938; format: functional; method in brief: as §2
Pseudomonas aeruginosa [13] = assay: Antibacterial activity against Pseudomonas aeruginosa ATCC 27853 at 1 to 1000 ug/ml after overnight incubation by disc diffusion method; format: functional; method in brief: as §1
Shigella flexneri [14] = assay: Antibacterial activity against Shigella flexneri DN13 at 1 to 1000 ug/ml after overnight incubation by disc diffusion method; format: functional; method in brief: as §1
Escherichia coli [15] = assay: Antibacterial activity against Escherichia coli ATCC 25938 at 1 to 1000 ug/ml after overnight incubation by disc diffusion method; format: functional; method in brief: as §1
Vibrio cholerae [16] = assay: Antibacterial activity against Vibrio cholerae isolate 7201 at 1 to 1000 ug/ml after overnight incubation by disc diffusion method; format: functional
Staphylococcus aureus [17] = assay: Antibacterial activity against Staphylococcus aureus ATCC 25923; format: functional; method in brief: as §2
Pseudomonas aeruginosa [18] = assay: Antibacterial activity against Pseudomonas aeruginosa ATCC 27853 at 10 to 80 ug/ml after overnight incubation by broth dilution method; format: functional, organism-based; method in brief: as §3
Vibrio cholerae [19] = assay: Antibacterial activity against Vibrio cholerae isolate 720 at 1 to 1000 ug/ml after overnight incubation by disc diffusion method; format: functional
Micrococcus luteus [20] = assay: Antibacterial activity against Micrococcus luteus AGD1; format: functional; method in brief: as §2
Klebsiella pneumoniae [21] = assay: Antibacterial activity against Klebsiella pneumoniae isolate J/1/4; format: functional; method in brief: as §2
Salmonella typhi [22] = assay: Antibacterial activity against Salmonella typhi DIRW at 1 to 1000 ug/ml after overnight incubation by disc diffusion method; format: functional; conditions: Salmonella enterica subsp. enterica serovar Typhi
Bacillus subtilis [23] = assay: Antibacterial activity against Bacillus subtilis UC564 at 10 to 80 ug/ml after overnight incubation by broth dilution method; format: functional, organism-based; method in brief: as §3
Escherichia coli [24] = assay: Antibacterial activity against Escherichia coli ATCC 25938 at 10 to 80 ug/ml after overnight incubation by broth dilution method; format: functional, organism-based; method in brief: as §3
Shigella flexneri [25] = assay: Antibacterial activity against Shigella flexneri DN13; format: functional; method in brief: as §2
Shigella dysenteriae [26] = assay: Antibacterial activity against Shigella dysenteriae isolate 3; format: functional
Salmonella typhimurium [27] = assay: Antibacterial activity against Salmonella Typhimurium isolate 11 at 1 to 1000 ug/ml after overnight incubation by disc diffusion method; format: functional, organism-based; conditions: Salmonella enterica subsp. enterica serovar Typhimurium; method in brief: as §1
Staphylococcus aureus [28] = assay: Antibacterial activity against Staphylococcus aureus ATCC 25923 at 1 to 1000 ug/ml after overnight incubation by disc diffusion method; format: functional; method in brief: as §1
Vibrio cholerae [29] = assay: Antibacterial activity against Vibrio cholerae isolate 7201; format: functional
Enterococcus faecalis [30] = assay: Antibacterial activity against Enterococcus faecalis isolate 29212 at 1 to 1000 ug/ml after overnight incubation by disc diffusion method; format: functional; method in brief: as §1
Shigella dysenteriae [31] = assay: Antibacterial activity against Shigella dysenteriae isolate 3 at 10 to 80 ug/ml after overnight incubation by broth dilution method; format: functional, organism-based
Vibrio cholerae [32] = assay: Antibacterial activity against Vibrio cholerae isolate 7201 at 10 to 80 ug/ml after overnight incubation by broth dilution method; format: functional, organism-based
Salmonella typhi [33] = assay: Antibacterial activity against Salmonella typhi DIRW; format: functional, Salmonella enterica subsp. enterica serovar Typhi; conditions: Salmonella enterica
Candida albicans [34] = assay: Antifungal activity against Candida albicans after 96 hrs by dry weight calculation; format: functional, organism-based
Method in brief: (§4)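 Fungicidal testing with double-fold drug dilutions in Sabouraud dextrose broth. Tubes inoculated with 1 ml spore suspension (2 × 10^5 spores/ml) and shaken at 200 rpm at 28 °C for 96 h. Drug was added at mid-logarithmic growth. Growth was measured as sample dry weight after drying at 60 °C.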

Cryptococcus neoformans = assay: Antifungal activity against […] at 1 to 1500 ug/ml after 96 hrs by disc diffusion method; format: functional, organism-based
Method in brief: (§5)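 Disc diffusion on Sabouraud dextrose agar. Plates seeded with 0.1 ml fungal spore suspension (2 × 10^5 spores/ml). Sterile 6 mm discs were impregnated with compound solutions at 1–1500 µg/ml and incubated at 28 °C for 96 h. Read-out was the clear inhibition zone. Strains were clinical isolates.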

Aspergillus niger [35] = assay: Antifungal activity against Aspergillus niger at 1 to 1500 ug/ml after 96 hrs by disc diffusion method; format: functional; method in brief: as §5
Aspergillus niger [36] = assay: Antifungal activity against Aspergillus niger after 96 hrs; format: functional
Method in brief: (§6)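 Clinical isolates grown on Sabouraud dextrose agar at 28 °C. MIC was set by broth dilution in Sabouraud dextrose broth (0.1 ml of 2 × 10^5 spores/ml, 1–1500 µg/ml) or by agar dilution (2 × 10^5 spores/spot), with an antibiotic control, at 28 °C for 96 h. The lowest concentration with no visible growth was taken.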

Candida tropicalis [37] = assay: Antifungal activity against Candida tropicalis at 1 to 1500 ug/ml after 96 hrs by disc diffusion method; format: functional; method in brief: as §5
Candida albicans [38] = assay: Antifungal activity against Candida albicans at 1 to 1500 ug/ml after 96 hrs by disc diffusion method; format: functional; method in brief: as §5
Candida albicans [39] = assay: Antifungal activity against Candida albicans after 96 hrs; format: functional; method in brief: as §6
Aspergillus niger [40] = assay: Antifungal activity against Aspergillus niger after 96 hrs by dry weight calculation; format: functional, organism-based; method in brief: as §4
Candida tropicalis [41] = assay: Antifungal activity against Candida tropicalis after 96 hrs; format: functional; method in brief: as §6

Row | Structure (SMILES) | diameter of the inhibition zone (DIZ) (Klebsiella pneumoniae [1]) [mm] | diameter of the inhibition zone (DIZ) (Bacillus subtilis [2]) [mm] | MIC (Enterococcus faecalis [3]) [µg/mL] | diameter of the inhibition zone (DIZ) (Vibrio parahaemolyticus [5]) | diameter of the inhibition zone (DIZ) (Shigella dysenteriae [6]) [mm] | MIC (Bacillus subtilis [7]) [µg/mL] | diameter of the inhibition zone (DIZ) (Micrococcus luteus [8]) | MIC (Salmonella typhimurium [9]) [µg/mL] | MIC (Vibrio parahaemolyticus [10]) [µg/mL] | MIC (Pseudomonas aeruginosa [11]) [µg/mL] | MIC (Escherichia coli [12]) [µg/mL] | diameter of the inhibition zone (DIZ) (Pseudomonas aeruginosa [13]) | diameter of the inhibition zone (DIZ) (Shigella flexneri [14]) | diameter of the inhibition zone (DIZ) (Escherichia coli [15]) | diameter of the inhibition zone (DIZ) (Vibrio cholerae [16]) [mm] | MIC (Staphylococcus aureus [17]) [µg/mL] | diameter of the inhibition zone (DIZ) (Vibrio cholerae [19]) [mm] | MIC (Micrococcus luteus [20]) [µg/mL] | MIC (Klebsiella pneumoniae [21]) [µg/mL] | diameter of the inhibition zone (DIZ) (Salmonella typhi [22]) | also measured
1 | N#Cc1cc2ccccn2c1C(=O)c1ccccc1 | 8.9 | 9.7 | 500 (≈ 2030 µM) | 7.5 mm | 9 | 16 (≈ 65 µM) | 7.5 mm | 500 (≈ 2030 µM) | 256 (≈ 1040 µM) | > 500 | > 500 | inactive | inactive | inactive | 10 | 32 (≈ 130 µM) | 10 | 256 (≈ 1040 µM) | 64 (≈ 260 µM) | inactive | Activity (Staphylococcus aureus [4]): Active; Activity (Pseudomonas aeruginosa [18]): Active; Activity (Bacillus subtilis [23]): Active; Activity (Escherichia coli [24]): Active; MIC (Shigella flexneri [25]): 500 µg/mL (≈ 2030 µM); MIC (Shigella dysenteriae [26]): 128 µg/mL (≈ 520 µM); diameter of the inhibition zone (DIZ) (Salmonella typhimurium [27]): inactive; diameter of the inhibition zone (DIZ) (Staphylococcus aureus [28]): 12.1 mm; MIC (Vibrio cholerae [29]): 16 µg/mL (≈ 65 µM); diameter of the inhibition zone (DIZ) (Enterococcus faecalis [30]): inactive; Activity (Shigella dysenteriae [31]): Active; Activity (Vibrio cholerae [32]): Active; MIC (Salmonella typhi [33]): 500 µg/mL (≈ 2030 µM)
2 | O=C(c1ccccc1)c1c(-c2ccccc2)cc2c3ccccc3ccn12 | 10.5 | 10.2 | 500 (≈ 1440 µM) | inactive | 8 | 32 (≈ 92.1 µM) | inactive | > 500 | 500 (≈ 1440 µM) | 128 (≈ 368 µM) | 32 (≈ 92.1 µM) | 8.1 mm | inactive | 10 mm | 9 | 128 (≈ 368 µM) | 9 | 500 (≈ 1440 µM) | 64 (≈ 184 µM) | inactive | Activity (Candida albicans [34]): Dose-dependent effect; diameter of the inhibition zone (DIZ) (Cryptococcus neoformans): inactive; diameter of the inhibition zone (DIZ) (Aspergillus niger [35]): 12 mm; MIC (Aspergillus niger [36]): 500 µg/mL (≈ 1440 µM); diameter of the inhibition zone (DIZ) (Candida tropicalis [37]): 10 mm; diameter of the inhibition zone (DIZ) (Candida albicans [38]): 30 mm; MIC (Candida albicans [39]): 500 µg/mL (≈ 1440 µM); Activity (Aspergillus niger [40]): Dose-dependent effect; MIC (Shigella flexneri [25]): 500 µg/mL (≈ 1440 µM); MIC (Shigella dysenteriae [26]): 128 µg/mL (≈ 368 µM); diameter of the inhibition zone (DIZ) (Salmonella typhimurium [27]): inactive; diameter of the inhibition zone (DIZ) (Staphylococcus aureus [28]): 8.5 mm; MIC (Vibrio cholerae [29]): 64 µg/mL (≈ 184 µM); diameter of the inhibition zone (DIZ) (Enterococcus faecalis [30]): inactive; MIC (Candida tropicalis [41]): 1000 µg/mL (≈ 2880 µM); MIC (Salmonella typhi [33]): > 500 µg/mL
